Experimental data published in ChEMBL document CHEMBL5696444 (Nat Commun, 2017).
Calls of active or inactive are those of the source. The rule behind the calls is not given here.

Assays:
[1] = target: Ribosomal protein S6 kinase beta-1 (Homo sapiens) (UniProt P23443); test: Inhibition of RPS6KB1 (unknown origin) at 100 nM in the presence of ATP by Kinome scan method relative to control
HCT-116 [2] = test: Induction of cell cycle arrest in human HCT-116 cells assessed as sub G0/G1 phase at 0.5 uM incubated for 6 hrs by flow cytometry analysis (Rvb=1.6%); format: functional
[3] = target: 3-phosphoinositide-dependent protein kinase 1 (PDPK1) (Homo sapiens) (UniProt O15530); test: Inhibition of PDK1 Direct (unknown origin) at 100 nM in the presence of ATP by Kinome scan method relative to control
3-phosphoinositide-dependent protein kinase 1 (PDPK1) (Homo sapiens), sequence (O15530 whole entry, looked up): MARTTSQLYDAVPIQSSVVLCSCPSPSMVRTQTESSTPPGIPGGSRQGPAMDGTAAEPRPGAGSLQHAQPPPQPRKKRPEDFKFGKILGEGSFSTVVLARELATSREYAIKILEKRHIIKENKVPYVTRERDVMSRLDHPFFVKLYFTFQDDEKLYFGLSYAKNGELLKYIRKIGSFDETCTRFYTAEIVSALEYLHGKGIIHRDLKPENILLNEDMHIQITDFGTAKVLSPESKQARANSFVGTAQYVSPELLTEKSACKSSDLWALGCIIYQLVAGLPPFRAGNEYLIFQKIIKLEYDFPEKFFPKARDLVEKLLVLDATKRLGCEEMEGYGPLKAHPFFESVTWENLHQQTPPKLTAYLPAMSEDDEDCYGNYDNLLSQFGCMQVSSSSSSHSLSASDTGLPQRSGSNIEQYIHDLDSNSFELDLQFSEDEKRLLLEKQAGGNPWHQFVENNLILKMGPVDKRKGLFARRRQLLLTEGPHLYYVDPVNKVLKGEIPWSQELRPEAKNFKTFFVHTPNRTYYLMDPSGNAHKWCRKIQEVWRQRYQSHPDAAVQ

[4] = target: Dual specificity protein kinase CLK3 (Homo sapiens) (UniProt P49761); test: Inhibition of CLK3 (unknown origin) at 1110 nM in the presence of ATP by Kinome scan method relative to control; details: time > 6.0 hrs
Dual specificity protein kinase CLK3 (Homo sapiens), sequence (P49761 whole entry, looked up): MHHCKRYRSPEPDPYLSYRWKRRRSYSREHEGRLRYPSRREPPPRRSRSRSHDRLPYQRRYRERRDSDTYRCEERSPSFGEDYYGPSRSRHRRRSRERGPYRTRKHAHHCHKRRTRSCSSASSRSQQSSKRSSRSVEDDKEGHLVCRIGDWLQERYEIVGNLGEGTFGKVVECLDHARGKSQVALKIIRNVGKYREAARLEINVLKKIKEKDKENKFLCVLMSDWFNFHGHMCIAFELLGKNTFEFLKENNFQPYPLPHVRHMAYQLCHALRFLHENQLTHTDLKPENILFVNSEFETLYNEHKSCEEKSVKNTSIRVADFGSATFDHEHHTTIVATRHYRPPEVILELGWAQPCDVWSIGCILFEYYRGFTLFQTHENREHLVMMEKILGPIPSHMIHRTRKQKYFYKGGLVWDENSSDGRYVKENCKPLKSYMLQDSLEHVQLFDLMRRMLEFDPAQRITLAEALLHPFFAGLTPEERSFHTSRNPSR

[5] = target: Serine/threonine-protein kinase mTOR (Homo sapiens) (UniProt P42345); test: Inhibition of FRAP1 (unknown origin) at 1000 nM in the presence of ATP by Kinome scan method relative to control
HCT-116 [6] = test: Induction of cell cycle arrest in human HCT-116 cells assessed as sub G0/G1 phase at 0.5 uM incubated for 24 hrs by flow cytometry analysis (Rvb=2.5%); format: functional
HCT-116 [7] = test: Induction of cell cycle arrest in human HCT-116 cells assessed as S phase at 5 uM incubated for 6 hrs by flow cytometry analysis (Rvb=39.3%); format: functional
HCT-116 [8] = test: Induction of apoptosis in human HCT-116 cells assessed as necrosis cells at 5 uM incubated for > 6 hrs by annexin V/PI staining based analysis (Rvb=0.55%); format: functional
[9] = target: Dual specificity protein kinase CLK1 (Homo sapiens) (UniProt P49759); test: Inhibition of CLK (unknown origin) in human HCT-116 cells assessed as induction in alternative splicing effect in RBM25-PSEN1 level incubated for 6 hrs by RT-PCR analysis; format: cell-based; details: dose 0.2-5 µM
Dual specificity protein kinase CLK1 (Homo sapiens), sequence (P49759 whole entry, looked up, canonical isoform): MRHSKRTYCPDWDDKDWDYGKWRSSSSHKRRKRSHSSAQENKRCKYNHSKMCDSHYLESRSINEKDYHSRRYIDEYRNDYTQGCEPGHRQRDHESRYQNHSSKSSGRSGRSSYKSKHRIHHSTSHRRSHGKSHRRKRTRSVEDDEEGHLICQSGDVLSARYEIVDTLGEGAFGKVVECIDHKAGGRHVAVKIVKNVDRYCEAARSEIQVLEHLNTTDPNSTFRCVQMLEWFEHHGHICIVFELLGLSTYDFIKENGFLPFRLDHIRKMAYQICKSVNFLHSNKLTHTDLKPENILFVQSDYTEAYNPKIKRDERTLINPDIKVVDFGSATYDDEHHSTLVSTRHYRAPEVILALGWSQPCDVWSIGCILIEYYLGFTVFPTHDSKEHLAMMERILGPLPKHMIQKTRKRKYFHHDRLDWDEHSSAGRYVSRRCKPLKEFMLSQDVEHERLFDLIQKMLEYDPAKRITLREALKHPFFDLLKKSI
Method in brief: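 Cells exposed to graded T3 concentrations for 6 h (chosen to avoid cytotoxicity), with a DMSO vehicle control. Total RNA was reverse-transcribed with oligo-dT primers. Targeted splice or conjoined-gene products were quantified by real-time qPCR or by targeted next-generation sequencing. Conjoined-gene isoform expression was normalized to a sequenced housekeeping gene.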

[10] = target: Casein kinase I isoform alpha (Homo sapiens) (UniProt P48729); test: Inhibition of CSNK1A1 (unknown origin) at 100 nM in the presence of ATP by Kinome scan method relative to control
Casein kinase I isoform alpha (Homo sapiens), sequence (P48729 2-337 limits assumed): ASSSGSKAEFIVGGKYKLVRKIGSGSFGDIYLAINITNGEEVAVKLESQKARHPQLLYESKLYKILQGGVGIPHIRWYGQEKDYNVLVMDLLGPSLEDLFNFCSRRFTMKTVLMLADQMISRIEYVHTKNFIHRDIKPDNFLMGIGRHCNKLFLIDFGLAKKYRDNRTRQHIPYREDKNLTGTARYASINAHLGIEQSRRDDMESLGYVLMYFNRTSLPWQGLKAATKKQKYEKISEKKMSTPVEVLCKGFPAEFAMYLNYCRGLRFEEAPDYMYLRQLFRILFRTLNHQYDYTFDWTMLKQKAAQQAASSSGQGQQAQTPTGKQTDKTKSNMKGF

HCT-116 [11] = test: Induction of cell cycle arrest in human HCT-116 cells assessed as G2/M phase at 5 uM incubated for 6 hrs by flow cytometry analysis (Rvb=25.8%); format: functional
[12] = target: AMP-activated protein kinase (AMPK) alpha-1/beta-1/gamma-1 (Homo sapiens) (UniProt P54619+Q9Y478+Q13131); test: Inhibition of AMPK A1/B1/G1 (unknown origin) at 100 nM in the presence of ATP by Kinome scan method relative to control; format: protein-complex assay
[13] = target: Proto-oncogene tyrosine-protein kinase ROS (Homo sapiens) (UniProt P08922); test: Inhibition of ROS1 (unknown origin) at 1000 nM in the presence of ATP by Kinome scan method relative to control
[14] = target: SRSF protein kinase 1 (Homo sapiens) (UniProt Q96SB4); test: Inhibition of SRPK1 (unknown origin) at 123 nM in the presence of ATP by Kinome scan method relative to control; details: time > 6.0 hrs
SRSF protein kinase 1 (Homo sapiens), sequence (Q96SB4 whole entry): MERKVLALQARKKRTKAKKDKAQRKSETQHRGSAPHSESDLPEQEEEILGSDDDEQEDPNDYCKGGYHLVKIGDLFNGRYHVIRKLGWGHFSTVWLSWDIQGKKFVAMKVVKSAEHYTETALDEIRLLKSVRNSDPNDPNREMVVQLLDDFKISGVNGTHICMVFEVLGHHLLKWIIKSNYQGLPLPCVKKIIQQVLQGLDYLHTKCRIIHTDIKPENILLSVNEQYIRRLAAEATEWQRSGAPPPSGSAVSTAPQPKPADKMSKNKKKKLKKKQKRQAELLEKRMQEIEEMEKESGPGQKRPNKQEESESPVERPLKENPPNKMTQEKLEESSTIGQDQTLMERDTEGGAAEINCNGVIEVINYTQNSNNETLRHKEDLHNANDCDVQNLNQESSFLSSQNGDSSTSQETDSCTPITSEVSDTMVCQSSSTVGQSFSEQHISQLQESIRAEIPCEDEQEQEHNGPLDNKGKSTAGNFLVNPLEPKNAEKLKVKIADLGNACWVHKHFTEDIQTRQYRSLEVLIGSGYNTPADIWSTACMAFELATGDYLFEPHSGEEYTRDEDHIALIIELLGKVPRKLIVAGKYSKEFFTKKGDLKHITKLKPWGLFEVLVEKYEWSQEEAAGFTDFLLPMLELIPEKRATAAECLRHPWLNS

[15] = target: Dual specificity tyrosine-phosphorylation-regulated kinase 3 (Homo sapiens) (UniProt O43781); test: Inhibition of DYRK3 (unknown origin) at 123 nM in the presence of ATP by Kinome scan method relative to control; details: time > 6.0 hrs
Dual specificity tyrosine-phosphorylation-regulated kinase 3 (Homo sapiens), sequence (O43781 whole entry): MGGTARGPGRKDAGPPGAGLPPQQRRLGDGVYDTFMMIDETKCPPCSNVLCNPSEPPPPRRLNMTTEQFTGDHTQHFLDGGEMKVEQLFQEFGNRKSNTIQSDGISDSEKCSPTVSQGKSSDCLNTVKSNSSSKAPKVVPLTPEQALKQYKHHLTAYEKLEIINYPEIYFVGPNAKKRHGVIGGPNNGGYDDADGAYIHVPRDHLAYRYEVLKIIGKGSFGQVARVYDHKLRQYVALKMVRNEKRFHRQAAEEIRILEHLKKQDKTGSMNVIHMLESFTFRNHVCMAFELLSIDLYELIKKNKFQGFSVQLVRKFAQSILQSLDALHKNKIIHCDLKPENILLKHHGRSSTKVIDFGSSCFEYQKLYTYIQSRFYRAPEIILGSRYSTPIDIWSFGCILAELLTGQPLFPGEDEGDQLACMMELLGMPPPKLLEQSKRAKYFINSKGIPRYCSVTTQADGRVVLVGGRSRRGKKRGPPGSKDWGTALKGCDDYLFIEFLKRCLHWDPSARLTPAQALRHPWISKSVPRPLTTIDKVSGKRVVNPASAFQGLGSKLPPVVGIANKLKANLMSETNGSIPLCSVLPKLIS

[16] = target: Interleukin-1 receptor-associated kinase 4 (Homo sapiens) (UniProt Q9NWZ3); test: Inhibition of IRAK4 (unknown origin) at 100 nM in the presence of ATP by Kinome scan method relative to control
HCT-116 [17] = test: Induction of cell cycle arrest in human HCT-116 cells assessed as S phase at 1 uM incubated for 6 hrs by flow cytometry analysis (Rvb=39.3%); format: functional
[18] = target: PI3-kinase p110-alpha/p85-alpha (Homo sapiens) (UniProt P27986+P42336); test: Inhibition of PIK3CA/PIK3R1 (unknown origin) at 1000 nM in the presence of ATP by Kinome scan method relative to control; format: protein-complex assay
[19] = target: Inhibitor of nuclear factor kappa-B kinase subunit beta (Homo sapiens) (UniProt O14920); test: Inhibition of IKBKB (unknown origin) at 1000 nM in the presence of ATP by Kinome scan method relative to control
[20] = target: Dual specificity tyrosine-phosphorylation-regulated kinase 1A (Homo sapiens, UniProt Q13627); test: Inhibition of DYRK1A (unknown origin) at 1110 nM in the presence of ATP by Kinome scan method relative to control; details: time > 6.0 hrs
[21] = target: Tyrosine-protein kinase receptor UFO (Homo sapiens) (UniProt P30530); test: Inhibition of AXL (unknown origin) at 100 nM in the presence of ATP by Kinome scan method relative to control
HCT-116 [22] = test: Induction of apoptosis in human HCT-116 cells assessed as early apoptosis at 10 uM incubated for > 6 hrs by annexin V/PI staining based analysis (Rvb=3.29%); format: functional
[23] = target: Dual specificity protein kinase CLK1 (Homo sapiens) (UniProt P49759); test: Inhibition of CLK (unknown origin) in human MDA-MB-468 cells assessed as SRSF6 phosphorylation level incubated for 3 hrs by immunoblot analysis; format: cell-based
HCT-116 [24] = test: Induction of apoptosis in human HCT-116 cells assessed as early apoptosis at 0.1 uM incubated for > 6 hrs by annexin V/PI staining based analysis (Rvb=3.29%); format: functional
HCT-116 [25] = test: Induction of apoptosis in human HCT-116 cells assessed as necrosis cells at 0.1 uM incubated for > 6 hrs by annexin V/PI staining based analysis (Rvb=0.55%); format: functional
[26] = target: Mitogen-activated protein kinase 8 (Homo sapiens) (UniProt P45983); test: Inhibition of MAPK8 (unknown origin) at 1000 nM in the presence of ATP by Kinome scan method relative to control
Mitogen-activated protein kinase 8 (Homo sapiens), sequence (P45983 whole entry): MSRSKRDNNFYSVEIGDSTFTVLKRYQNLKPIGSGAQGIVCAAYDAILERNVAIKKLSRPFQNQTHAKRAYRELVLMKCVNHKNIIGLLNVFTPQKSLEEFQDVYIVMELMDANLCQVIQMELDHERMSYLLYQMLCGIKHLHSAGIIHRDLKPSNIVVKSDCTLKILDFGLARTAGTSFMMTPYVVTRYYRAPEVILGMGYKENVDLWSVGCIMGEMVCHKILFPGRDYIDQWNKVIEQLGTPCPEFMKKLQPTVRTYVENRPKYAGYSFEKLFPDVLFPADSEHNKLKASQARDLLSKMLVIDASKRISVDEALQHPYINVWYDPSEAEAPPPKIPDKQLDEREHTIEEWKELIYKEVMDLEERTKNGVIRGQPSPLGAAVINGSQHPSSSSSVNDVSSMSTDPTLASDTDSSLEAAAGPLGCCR

[27] = target: Dual specificity protein kinase CLK3 (Homo sapiens) (UniProt P49761); test: Inhibition of CLK3 (unknown origin) in human HCT-116 cells assessed as increase in CLK3 protein level at 0.5 to 0.1 uM incubated for 6 hrs by immunoblot analysis; format: cell-based; details: dose 0.5-0.1 µM
Method in brief: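 HCT116 cells were treated for 3 or 6 h and lysed in SDS sample buffer (Tris-HCl pH 6.8), then boiled for 5 min. Lysates were run on 5–15% or 4–12% gradient gels and transferred to nitrocellulose or PVDF. Blots were blocked in milk or BSA/TBS-T and probed overnight at 4 °C with anti-phospho-SR (1H4, 1/1000), anti-SR, anti-CLK1 or anti-CLK3 antibodies, with GAPDH as loading control.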

[28] = target: Serine/threonine-protein kinase Chk2 (Homo sapiens) (UniProt O96017); test: Inhibition of CHEK2 (unknown origin) at 1000 nM in the presence of ATP by Kinome scan method relative to control
Serine/threonine-protein kinase Chk2 (Homo sapiens), sequence (O96017 whole entry): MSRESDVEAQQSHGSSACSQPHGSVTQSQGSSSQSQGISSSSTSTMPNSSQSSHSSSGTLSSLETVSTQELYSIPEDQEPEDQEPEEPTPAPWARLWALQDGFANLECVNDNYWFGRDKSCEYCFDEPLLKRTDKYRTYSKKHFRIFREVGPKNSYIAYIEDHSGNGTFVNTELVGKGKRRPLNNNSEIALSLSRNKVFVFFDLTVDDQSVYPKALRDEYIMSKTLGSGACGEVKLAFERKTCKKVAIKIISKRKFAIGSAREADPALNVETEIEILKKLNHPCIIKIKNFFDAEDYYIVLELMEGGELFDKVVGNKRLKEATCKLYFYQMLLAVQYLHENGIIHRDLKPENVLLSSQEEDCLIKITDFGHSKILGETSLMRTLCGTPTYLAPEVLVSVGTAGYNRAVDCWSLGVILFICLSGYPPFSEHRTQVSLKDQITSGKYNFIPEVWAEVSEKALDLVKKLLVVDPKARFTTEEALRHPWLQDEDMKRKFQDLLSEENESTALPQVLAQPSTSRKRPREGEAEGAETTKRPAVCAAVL

Ribosomal protein S6 kinase beta-1 (Homo sapiens), sequence (P23443 whole entry, looked up): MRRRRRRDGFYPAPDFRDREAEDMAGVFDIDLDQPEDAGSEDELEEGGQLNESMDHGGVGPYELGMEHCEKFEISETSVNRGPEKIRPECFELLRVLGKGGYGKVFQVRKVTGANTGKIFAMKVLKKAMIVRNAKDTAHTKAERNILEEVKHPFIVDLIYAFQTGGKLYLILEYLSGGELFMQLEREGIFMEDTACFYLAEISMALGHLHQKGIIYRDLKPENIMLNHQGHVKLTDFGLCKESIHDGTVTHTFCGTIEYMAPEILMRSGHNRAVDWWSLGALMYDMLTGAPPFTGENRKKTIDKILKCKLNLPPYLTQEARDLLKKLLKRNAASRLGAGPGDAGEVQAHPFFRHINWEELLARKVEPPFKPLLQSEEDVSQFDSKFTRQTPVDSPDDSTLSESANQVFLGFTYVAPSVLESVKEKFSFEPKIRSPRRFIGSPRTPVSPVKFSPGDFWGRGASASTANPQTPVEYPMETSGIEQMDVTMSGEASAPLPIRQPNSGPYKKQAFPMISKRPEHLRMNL

SMILES: CN1CCN(C(=O)C(C)(C)c2ccc(C(=O)Nc3cn4cc(-c5ccncc5)ccc4n3)cc2)CC1 [T3-CLK]
- inhibition [1]: 2%
- Activity (HCT-116 [2]): 1.6%
- inhibition [3]: -1%
- inhibition [4]: 89%
- inhibition [5]: -9%
- Activity (HCT-116 [6]): 13.1%
- Activity (HCT-116 [7]): 37.4%
- Activity (HCT-116 [8]): 0.87%
- inhibition [9]: Dose-Dependent Effect
- inhibition [10]: -4%
- Activity (HCT-116 [11]): 34.5%
- inhibition [12]: -2%
- inhibition [13]: 0%
- inhibition [14]: -3%
- inhibition [15]: -2%
- inhibition [16]: 25%
- Activity (HCT-116 [17]): 47%
- inhibition [18]: 4%
- inhibition [19]: -5%
- inhibition [20]: 97%
- inhibition [21]: -10%
- Activity (HCT-116 [22]): 3.7%
- inhibition [23]: Active
- Activity (HCT-116 [24]): 3.11%
- Activity (HCT-116 [25]): 0.75%
- inhibition [26]: 3%
- inhibition [27]: Active
- inhibition [28]: 24%
